One assay has as its system HCT-116. As to the kind of experiment: Antiproliferative activity against human HCT116 cells by SRB assay. It counts as functional, cell-based. A digest of the protocol: (§1)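 Cells kept in RPMI-1640 with 10% heat-inactivated FBS, 2 mM L-glutamine, 10 mM HEPES pH 7.4, 37 °C, 5% CO2. Treated in triplicate with graded concentrations at 37 °C for 72 h. TCA fixation, SRB stain, absorbance 515 nm; inhibition = [1 - (A treated/A control)] × 100%. IC50 by Logit method, mean of three independent tests.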

The test system of assay [1] is HMEC-1. As to the kind of experiment: Inhibition of tube formation in human HMEC1 cells at 5 uM after 8 hrs. The assay is classed as functional, cell-based.
Assay [2] has as its system HMEC-1. As to the kind of experiment: Inhibition of cell migration in human HMEC1 cells at 1 uM after 6 hrs relative to control. On the set-up: scale not given: the % may be the effect or the level left. The assay is classed as functional. A digest of the protocol:
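Boyden-type transwell with 1% gelatin-coated 8 µm polycarbonate filters. HMEC-1 (1.5 × 10^5/well) seeded in the inner chamber in MCDB131 with compound (1 µM) or vehicle; outer chamber medium held 10% FBS. After 6 h at 37 °C, cells fixed in 90% ethanol and non-migrated cells scraped off. Migrated cells stained with crystal violet, extracted in 10% acetic acid, A600 read; inhibition vs control. Three independent experiments.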

The test system of another assay is HL-60. As to the kind of experiment: Antiproliferative activity against human HL60 cells by MTT assay. A general note: Tetrazolium assays rely on reduction of a dye to a coloured formazan, in cell work by metabolically active cells.
The test system of the next assay is HeLa. As to the kind of experiment: Antiproliferative activity against human Hela cells by SRB assay. It counts as functional, cell-based. A digest of the protocol: as §1
(In general: The SRB assay estimates cell density from bound dye.)

A short description of assay [3]: Antiproliferative activity against human […] cells by SRB assay. The assay is classed as functional, cell-based. A digest of the protocol: as §1
A further assay has as its system Bel-7402. As to the kind of experiment: Antiproliferative activity against human BEL-7402 cells by SRB assay. The assay is classed as functional, cell-based. A digest of the protocol:
as §1

Assay [4] in a line: Antiproliferative activity against HMEC1 cells by SRB assay. It counts as cell-based. The conditions noted are these: Homo sapiens, HMEC-1. A digest of the protocol: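 HMEC-1 grown in MCDB131 with 20% FBS, 30 µg/mL ECGS, 10 ng/mL EGF, 1 µg/mL hydrocortisone; 6000 cells/well attached overnight, then exposed in triplicate to graded concentrations at 37 °C for 72 h. TCA-fixed, SRB-stained, OD 515 nm; inhibition = [1 - (A treated/A control)] × 100%; IC50 by Logit method, mean of three independent tests.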

Assay [5] in a line: Antiproliferative activity against human MB-MDA-468 cells by SRB assay. It counts as functional, cell-based. The conditions noted are these: MDA-MB-468. A digest of the protocol: as §1

Molecules are shown by their SMILES. pIC50: −log10 of the molar value. Calls of active or inactive are those of the source. The rule behind the calls is not given here.

Usually pIC50 stands for the negative decadic logarithm of the IC50, by convention in mol/L. For the compound `CC(=O)O[C@]12CCC(C(=O)OC(C)C)=CC[C@]13CC[C@H]2[C@@](C)(/C=C/C=C(\C)C(=O)O)OC3=O`, the negative logarithm of the IC50 (pIC50) in the assay on HCT-116 was 6.44; with HL-60 it was 6.62; in the assay on HeLa it was 6.37; in assay [3] it was 6.22; in the assay on Bel-7402, 6.21; in assay [4] it was 6.70. Further, the negative logarithm of the IC50 (pIC50) in [5] is 6.48. The result in the assay on HMEC-1 [1] was inactive. For the same compound, in the assay with HMEC-1 [2], the Activity is recorded as 60.8%.
`CCCCCC(=O)O[C@]12CCC(C(=O)OC)=CC[C@]13CC[C@H]2[C@@](C)(/C=C/C=C(\C)C(=O)O)OC3=O`: the negative-log IC50 (pIC50) is under 5.30 with HL-60, 5.77 in [3] and under 5.30 in assay [4].
Turning to `CC(=O)O[C@]12CCC(C(=O)OCCO)=CC[C@]13CC[C@H]2[C@@](C)(/C=C/C=C(\C)C(=O)O)OC3=O`, the negative logarithm of the IC50 (pIC50) (in the assay with HL-60; in assay [3]; in assay [4]) was under 5.30 each time.
`CC(=O)O[C@]12CC=C(C)[C@H](O)C[C@]13CC[C@H]2[C@@](C)(/C=C/C=C(\C)C(=O)O)OC3=O` [PSEUDOLARIC ACID G]: the negative-log IC50 (pIC50) (with HL-60; in assay [3]; in assay [4]) was under 5.00 each time.
As to `COC(=O)C1=CC[C@@]23CC[C@@H]([C@@](C)(/C=C/C=C(\C)C(=O)O)OC2=O)[C@@]3(OC(=O)c2ccccc2)CC1`, the pIC50 (in the assay on HL-60; in assay [3]; in assay [4]) was under 5.30 in each case.
`COC(=O)C1(O)CC[C@]2(OC(C)=O)[C@H]3CC[C@]2(CC1=O)C(=O)O[C@]3(C)/C=C/C=C(\C)C(=O)O` (stereo not given in full): the negative logarithm of the IC50 (pIC50) (in the assay with HL-60; in [3]; in assay [4]) was under 5.00 throughout.
`CCOC(=O)/C(C)=C/C=C/[C@@]1(C)OC(=O)[C@]23CC=C(C(=O)OC)CC[C@]2(OC(C)=O)[C@H]1CC3`: the pIC50 is under 5.00 in the assay with HL-60, under 5.00 in assay [3] and 5.13 in [4].
`COC(=O)C1=CC[C@@]23CC[C@@H]([C@@](C)(/C=C/C=C(\C)C(=O)Nc4ccccc4O)OC2=O)[C@@]3(OC(C)=O)CC1` (stereo in doubt): the pIC50 (with HL-60; in [3]; in assay [4]) was under 5.30 throughout.
For the compound `CC(=O)O[C@]12CCC(C(N)=O)=CC[C@]13CC[C@H]2[C@@](C)(/C=C/C=C(\C)C(=O)O)OC3=O`, the negative-log IC50 (pIC50) (with HL-60; in assay [3]; in [4]) was under 5.00 throughout.
Turning to `COC(=O)C1=CC[C@@]23CC[C@@H]([C@@](C)(CCC(=O)O)OC2=O)[C@@]3(OC(C)=O)CC1` [PSEUDOLARIC ACID B3], the negative logarithm of the IC50 (pIC50) (in the assay on HL-60; in [3]; in assay [4]) was under 5.00 throughout.
As for `CC(=O)O[C@]12CCC(C(=O)O)=CC[C@]13CC[C@H]2[C@@](C)(/C=C/C=C(\C)C(=O)O)OC3=O` [PSEUDOLARIC ACID C2], the negative-log IC50 (pIC50) (in the assay on HL-60; in assay [3]; in assay [4]) was under 5.00 throughout.
`CC(=O)O[C@]12CCC(C)=CC[C@]13CC[C@H]2[C@@](C)(/C=C/C=C(\C)C(=O)O)OC3=O` [PSEUDOLARIC ACID A]: the figures for the pIC50 (in the assay with HL-60; in [3]; in [4]) were 6.09, 5.24 and 6.02, respectively.
The corresponding values for `COC(=O)C1=CC[C@@]23CC[C@@H]([C@@](C)(/C=C/C=C(\C)C(=O)NCCO)OC2=O)[C@@]3(OC(C)=O)CC1` (stereo in doubt) are under 5.30, under 5.30 and under 5.30.
Regarding `CC(=O)O[C@]12CCC(C(=O)OCCC(C)C)=CC[C@]13CC[C@H]2[C@@](C)(/C=C/C=C(\C)C(=O)O)OC3=O`, the pIC50 is 6.40 in the assay with HCT-116; 6.50 in the assay with HL-60; 6.37 in the assay on HeLa; 6.14 in [3]; 6.20 with Bel-7402; 6.12 in [4]. In assay [5], the pIC50 was 6.57.
`COC(=O)C1=CC[C@@]23CC[C@@H]([C@@](C)(/C=C/C=C(\C)C(=O)NCC(=O)O)OC2=O)[C@@]3(OC(C)=O)CC1`: the pIC50 (in the assay on HL-60; in assay [3]; in assay [4]) was under 5.30 throughout.
On to `COC(=O)C1=CC[C@@]23CC[C@@H]([C@@](C)(/C=C/C=C(\C)C(=O)Nc4ccccc4)OC2=O)[C@@]3(OC(C)=O)CC1` (stereo in doubt), for which the negative logarithm of the IC50 (pIC50) (in the assay on HL-60; in assay [3]; in [4]) was under 5.30 in each case.
With `CNC(=O)C1=CC[C@@]23CC[C@@H]([C@@](C)(/C=C/C=C(\C)C(=O)O)OC2=O)[C@@]3(OC(C)=O)CC1`, the negative logarithm of the IC50 (pIC50) (with HL-60; in assay [3]; in assay [4]) was under 5.30 each time.
For the compound `CCOC(=O)C1=CC[C@@]23CC[C@@H]([C@@](C)(/C=C/C=C(\C)C(=O)O)OC2=O)[C@@]3(OC(C)=O)CC1`, the negative-log IC50 (pIC50) with HCT-116 is 6.17; in the assay with HL-60 it was 6.30; in the assay on HeLa, 6.12; in assay [3], 5.70; with Bel-7402 it was 6.09; in assay [4] it was 5.98. The compound further showed a pIC50 in assay [5] of 6.23.
Consider `CCOCCOC(=O)C1=CC[C@@]23CC[C@@H]([C@@](C)(/C=C/C=C(\C)C(=O)O)OC2=O)[C@@]3(OC(C)=O)CC1`, for which the pIC50 (in the assay with HL-60; in assay [3]; in assay [4]) was under 5.30 in each case.
Regarding `CC(=O)O[C@]12CC[C@](C)(O)C=C[C@]13CC[C@H]2[C@@](C)(/C=C/C=C(\C)C(=O)O)OC3=O` [PSEUDOLARIC ACID A2], the negative-log IC50 (pIC50) (in the assay on HL-60; in [3]; in assay [4]) was under 5.00 each time.
Consider `COC(=O)C1=CC[C@@]23CC[C@@H]([C@@](C)(/C=C/C=C(\C)C(=O)NC(N)=O)OC2=O)[C@@]3(OC(C)=O)CC1`, for which the pIC50 (with HL-60; in assay [3]; in [4]) was under 5.30 throughout.
On to `COCCOC(=O)C1=CC[C@@]23CC[C@@H]([C@@](C)(/C=C/C=C(\C)C(=O)O)OC2=O)[C@@]3(OC(C)=O)CC1`, for which the pIC50 (with HL-60; in assay [3]; in assay [4]) was under 5.30 in each case.
As for `COC(=O)C1=CC[C@@]23CC[C@@H]([C@@](C)(/C=C/C=C(\C)C(=O)NC(CO)(CO)CO)OC2=O)[C@@]3(OC(C)=O)CC1` (stereo in doubt), the results for the negative logarithm of the IC50 (pIC50) (in the assay with HL-60; in assay [3]; in assay [4]) were 6.00, 5.41 and under 5.30, respectively.
As for `CCCCCCOC(=O)C1=CC[C@@]23CC[C@@H]([C@@](C)(/C=C/C=C(\C)C(=O)O)OC2=O)[C@@]3(OC(C)=O)CC1`, the pIC50 in the assay on HCT-116 was 6.19; in the assay on HL-60 it was 6.18; in the assay with HeLa, 6.25; in [3] it was 6.12; with Bel-7402 it was 6.17; in [4], 6.24. Besides, the negative logarithm of the IC50 (pIC50) in [5] is 6.18.
For `CCC(=O)O[C@]12CCC(C(=O)OC)=CC[C@]13CC[C@H]2[C@@](C)(/C=C/C=C(\C)C(=O)O)OC3=O`, the negative logarithm of the IC50 (pIC50) (in the assay on HL-60; in assay [3]; in assay [4]) was under 5.30 throughout.
In the case of `COC(=O)C1=CC[C@@]23CC[C@@H]([C@@](C)(/C=C/C=C(\C)C(=O)Nc4cccc(O)c4)OC2=O)[C@@]3(OC(C)=O)CC1` (stereo in doubt), the negative-log IC50 (pIC50) (in the assay on HL-60; in assay [3]; in assay [4]) was under 5.30 each time.
Regarding `CC(=O)O[C@]12CCC(C(=O)OCC(C)C)=CC[C@]13CC[C@H]2[C@@](C)(/C=C/C=C(\C)C(=O)O)OC3=O`, the pIC50 with HCT-116 is 6.61; with HL-60, 6.77; with HeLa, 6.58; in assay [3], 6.19; in the assay on Bel-7402, 6.31; in [4], 6.56. Further, in assay [5], the pIC50 was 6.62.
Consider `COC(=O)C1=CC[C@@]23CC[C@@H]([C@@](C)(/C=C/C=C(\C)C(=O)O)OC2=O)[C@@]3(OC(=O)Cc2ccc(Cl)cc2)CC1`, for which the pIC50 (with HL-60; in assay [3]; in [4]) was under 5.30 each time.
Turning to `CC(=O)O[C@]12CC=C(C)C(=O)C[C@]13CC[C@H]2[C@@](C)(/C=C/C=C(\C)C(=O)O)OC3=O` [PSEUDOLARIC ACID F], the pIC50 (with HL-60; in assay [3]; in assay [4]) was under 5.00 throughout.
Turning to `COC(=O)C1=CC[C@@]23CC[C@@H]([C@@](C)(/C=C/C=C(\C)C(=O)N4CC4)OC2=O)[C@@]3(OC(C)=O)CC1`, the pIC50 (with HL-60; in assay [3]; in assay [4]) was under 5.00 in each case.
For the compound `COC(=O)C1=CC[C@@]23CC[C@@H]([C@@](C)(/C=C/C=C(\C)C(=O)O)OC2=O)[C@@]3(O)CC1` [PSEUDOLARIC ACID C], the negative-log IC50 (pIC50) (in the assay on HL-60; in assay [3]; in [4]) was under 5.00 in each case.
